{"source": "PubChem BioAssay AID624467", "about": "(The Scripps Research Institute Molecular Screening Center, 2012)", "note": "Out of some 360,000 compounds screened, about 3,600 (1%) were called active.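 How the source made its calls: active means activation above the mean activation of all test compounds in the run plus 3 SD (cut at about 38% in these data); inactive means the rest.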 The entries come from a sample that favours actives as a whole."}
{"target": "Trace amine-associated receptor 1 (Homo sapiens) (UniProt Q96RJ0)", "sequence (Q96RJ0 whole entry, looked up)": "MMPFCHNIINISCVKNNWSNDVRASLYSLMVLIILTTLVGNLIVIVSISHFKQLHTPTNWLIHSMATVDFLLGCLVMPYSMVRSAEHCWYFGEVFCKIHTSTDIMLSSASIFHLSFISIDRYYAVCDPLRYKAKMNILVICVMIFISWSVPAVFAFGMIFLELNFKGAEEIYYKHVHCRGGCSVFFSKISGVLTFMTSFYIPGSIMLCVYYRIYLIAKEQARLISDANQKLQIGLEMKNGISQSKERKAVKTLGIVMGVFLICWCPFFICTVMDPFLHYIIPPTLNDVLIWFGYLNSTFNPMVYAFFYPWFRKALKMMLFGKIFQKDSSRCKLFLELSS", "assay": "activators of TAAR1 calcium mobilization – Fluo-8 calcium fluorescence, CHO RD-HGA16 cells, primary screen (AID 624467)", "conditions": "CHO RD-HGA16 TAAR1, Fluo-8 calcium fluorescence; at 3 µM; stronger effect = higher value; vehicle wells 0%, saturating PEA agonist 100%", "in_short": "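Test system: RD-HGA16 (CHO) cells co-expressing Gα16 and hTAAR1; dosing: one-point dosing at 3 µM (nominal); timing: 17-24 h seeding, 75 min 37 °C dye, 30 min RT; signal: kinetic Fluo-8 calcium fluorescence; read-out basis: % activation relative to PEA EC100 response; controls: DMSO and PEA EC100; replicates: n 1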"}
{"smiles": "COCc1nc2ccccc2n1Cc1ccccc1Br", "activation": "12.1% (inactive)"}
{"smiles": "COc1cccc(CNC(=O)c2nnn(CC(=O)Nc3cc(Cl)ccc3C)c2N)c1", "activation": "2.23% (inactive)"}
{"smiles": "CC(C)(C)Oc1ncc(Br)c(OC(C)(C)C)n1", "activation": "1.63% (inactive)"}
{"smiles": "COc1cc(OC)cc(C(=O)NCC(=O)OCC(=O)NC(C)CCc2ccccc2)c1", "note": "(stereo not given)", "activation": "4.34% (inactive)"}
{"smiles": "C#CCOc1ccc(/C=C2/C(=O)ON=C2C)cc1OCC", "activation": "26.1% (inactive)"}
{"smiles": "COc1ccc(Cl)cc1C(=O)NNC(=O)c1nc2nc(C)cc(C)n2n1", "activation": "-0.4% (inactive)"}
{"smiles": "CC(=O)c1c(N2CCN(c3ccc(F)cc3)CC2)nc(=S)n(-c2ccccc2)c1C", "activation": "-0.41% (inactive)"}
{"smiles": "O=C(NCCc1ccc(F)cc1)c1n[nH]c2ccccc12", "activation": "1.79% (inactive)"}
{"smiles": "CCCCCCCCN1C(=O)[C@@H](CC(=O)NCCCC)C[C@@]2(C(=O)OC)C1=C[C@H](C(C)(C)C)O[C@@H]2C", "activation": "-1.86% (inactive)"}
{"smiles": "O=C(CO/N=C/c1ccccc1O)NNC(=O)c1ccccc1Cl", "activation": "8.86% (inactive)"}
{"smiles": "CC1(C(=O)NS(=O)(=O)c2cccc(OC(F)F)c2)CCN1C(=O)COc1ccc(Cl)cc1", "note": "(stereo not given)", "activation": "1.84% (inactive)"}
{"smiles": "COc1cc(NC(=O)CN2C(=O)NC(C)(c3ccc(OC(F)F)cc3)C2=O)cc(OC)c1OC", "note": "(stereo not given)", "activation": "5.76% (inactive)"}
{"smiles": "C#CCN([C@@H](C)C(=O)OCC)S(=O)(=O)c1ccc(Br)cc1F", "activation": "-2.1% (inactive)"}
{"smiles": "CC(C)(C)OC(=O)N1CCN(C(=O)c2[nH]c(C(F)(F)F)nc2-c2ccccc2)CC1", "activation": "1.1% (inactive)"}
{"smiles": "O=C(NCc1ccccc1)[C@@H]1CCCN1C(=O)[C@H]1CCCN1C(=O)c1cccc(Cl)c1", "activation": "-0.12% (inactive)"}
{"smiles": "O=C(CN1CCSCC1)N/N=C/c1ccc(Cl)cc1", "activation": "12.7% (inactive)"}
{"smiles": "Nc1nonc1-n1nnc(C(=O)N/N=C/c2ccc(Cl)cc2)c1-c1ccc2c(c1)OCO2", "activation": "133% (active)"}
{"smiles": "Cc1nnc(NC(=O)Nc2ccc(Cl)c(Cl)c2)s1", "activation": "42% (active)"}
{"smiles": "COC(=O)C1=C(C)N(Cc2ccc(C(F)(F)F)cc2)C(=NCc2ccc(C(F)(F)F)cc2)NC1c1cccc(Cl)c1", "note": "(stereo not given)", "activation": "16.8% (inactive)"}
{"smiles": "CCC(C(=O)OCC(=O)Nc1c(Cl)cc(Cl)cc1Cl)c1ccccc1", "note": "(stereo not given)", "activation": "8.86% (inactive)"}
{"smiles": "COCCNC(=S)N(C)[C@H]1C[C@H]2c3[nH]c4ccccc4c3CCN2C[C@H]1[C@H](C)O", "activation": "3.21% (inactive)"}
{"smiles": "O=C(NC1CCCC1)C(c1ccc(Cl)cc1)N(C(=O)c1csnn1)C1CC1", "note": "(stereo not given)", "activation": "2.16% (inactive)"}
{"smiles": "Cn1nccc1NC(=O)CC(CC(=O)O)c1ccccc1", "note": "(stereo not given)", "activation": "1.46% (inactive)"}
{"smiles": "O=C1CCCN2N=C(SCC(=O)Nc3ccc(Br)cc3)SC2=N1", "activation": "46.4% (active)"}
{"smiles": "O=C(C(=O)N1CCC(CNC(=O)c2cccnc2Cl)CC1)c1cccs1", "activation": "1.11% (inactive)"}
{"smiles": "NC(N)=N/N=C/c1ccc(OCc2ccc(Cl)cc2Cl)cc1", "activation": "84.3% (active)"}
{"smiles": "CCCc1cc(C(=O)Nc2ccc(Cl)cn2)cs1", "activation": "0.75% (inactive)"}
{"smiles": "CCN(CC)CCCC(C)n1c2nc(=O)[nH]c(=O)c-2nc2cc(Cl)ccc21", "note": "(stereo not given)", "activation": "244% (active)"}
{"smiles": "COC(=O)C1=C(C(=O)OC)C2C=C(C(C)C)C1C(=O)C2(C)O", "note": "(stereo not given)", "activation": "1.68% (inactive)"}
{"smiles": "CCN(C(=O)c1ccc(Br)cc1)c1ccccc1", "activation": "0.89% (inactive)"}
{"smiles": "Cc1cc(CN(C)C(=O)c2cc(COc3ccc(C)c(C)c3)on2)n[nH]1", "activation": "2.87% (inactive)"}
{"smiles": "Cc1cc(C)c2cc(C#N)c(N3CCNCC3)nc2c1", "activation": "69.6% (active)"}
{"smiles": "N#Cc1ccc(OCCCN2CCC(C(O)(c3ccccc3)c3ccccc3)CC2)c(F)c1", "activation": "51% (active)"}
{"smiles": "COc1ccc(OC)c(NC(=O)CSc2nc3cccnc3n2C)c1", "activation": "1.87% (inactive)"}
{"smiles": "CN(C(=O)COC(=O)c1ccc(Br)o1)c1c(N)n(Cc2ccccc2)c(=O)[nH]c1=O", "activation": "0.16% (inactive)"}
{"smiles": "O=C(NCCc1ccccc1)C(=O)NCC1OCCN1S(=O)(=O)c1cccs1", "note": "(stereo not given)", "activation": "56.5% (active)"}
{"smiles": "COC(=O)[C@]12C[C@H](CC(=O)NCc3ccc(C)o3)C(=O)N(CCC3=CCCCC3)C1=C[C@H](C(C)(C)C)O[C@@H]2C", "activation": "-2.27% (inactive)"}
{"smiles": "NC(CSC(c1ccccc1)(c1ccccc1)c1ccc(-c2ccccc2)cc1)C(=O)O", "note": "(stereo not given)", "activation": "3.19% (inactive)"}
{"smiles": "O=C(Cn1nc(C(=O)O)c2ccccc2c1=O)Nc1ccc(F)cc1", "activation": "6.51% (inactive)"}
{"smiles": "COC(=O)N1Cc2ccnnc2CC1c1ccccc1Br", "note": "(stereo not given)", "activation": "0.4% (inactive)"}
{"smiles": "COc1ccc(CCNC(=O)COC(=O)Cc2ccccc2F)cc1", "activation": "2.06% (inactive)"}
{"smiles": "Cc1nc(C(=O)NCc2ccccc2)sc1C1(C)CC(c2cccnc2)=NO1", "note": "(stereo not given)", "activation": "57.5% (active)"}
{"smiles": "COC(=O)C1=C(C)N(Cc2ccccc2C(F)(F)F)C(=NCc2ccc(C(F)(F)F)cc2)NC1c1ccc(F)cc1", "note": "(stereo not given)", "activation": "0.73% (inactive)"}
{"smiles": "CCN1C(=O)N[C@@H]2C[C@H](C(=O)N3CCCC3)[C@H](C)[C@H](c3ccccc3)C[C@@H]21", "activation": "0.86% (inactive)"}
{"smiles": "COc1ccc(N(C(=O)CNC(=O)c2ccco2)C(C(=O)NCC2CCCO2)c2ccccc2)cc1Cl", "note": "(stereo not given)", "activation": "14% (inactive)"}
{"smiles": "COc1ccc(NS(=O)(=O)c2cc3c(cc2C)N(C(C)=O)CCO3)cc1", "activation": "1.33% (inactive)"}
{"smiles": "CCN(CC(=O)Nc1c(F)cccc1F)C(=O)c1ccc(S(=O)(=O)N2CCCCC2)cc1", "activation": "8.1% (inactive)"}
{"smiles": "Cc1ccc(C)n1-c1ccncc1", "activation": "2.15% (inactive)"}
{"smiles": "CC(C)CNc1cccc2c1S(=O)(=O)N[C@H](CC(C)C)CO2", "activation": "-0.51% (inactive)"}
{"smiles": "COc1ccc(C(CNC(=O)c2cccc(S(=O)(=O)Nc3ccccc3Cl)c2)N2CCOCC2)cc1", "note": "(stereo not given)", "activation": "-1.44% (inactive)"}
{"smiles": "COC(=O)c1c(-c2ccc(OC)cc2)c2c(c3c4cc(OC)ccc4n(S(=O)(=O)c4ccc(F)cc4)c13)C(=O)N(C)C2", "activation": "-0.58% (inactive)"}
{"smiles": "Cn1c(=O)c(=O)n(C)c2cc(S(=O)(=O)NCCN3CCN(c4ccccc4F)CC3)ccc21", "activation": "-1.59% (inactive)"}
{"smiles": "COC(=O)[C@]12C[C@H](CC(=O)NCCc3ccccc3OC)C(=O)N(Cc3ccccc3)C1=C[C@H](C(C)C)O[C@@H]2C1CC1", "activation": "30.4% (inactive)"}
{"smiles": "C[C@H]1CN([C@@H](C)CO)C(=O)CCCn2nncc2CO[C@@H]1CN(C)C(=O)Nc1ccc(N2CCN(C)CC2)cc1", "activation": "0.67% (inactive)"}
{"smiles": "Cc1cccc(CCNS(=O)(=O)c2ccc(S(=O)(=O)NC3CCCC3)cc2)c1", "activation": "42.8% (active)"}
{"smiles": "C=CCN=C1NC(c2cccc(C(F)(F)F)c2)C(C(=O)OC)=C(C)N1C", "note": "(stereo not given)", "activation": "-0.19% (inactive)"}
{"smiles": "CC1CCCN(c2ccc(C(=O)NCCc3ccccc3)cn2)C1", "note": "(stereo not given)", "activation": "41.2% (active)"}
{"smiles": "CCCCCCCCN1C(=O)[C@@H](CC(=O)NCc2ccc(C)o2)C[C@@]2(C(=O)OC)C1=C[C@H](C(C)(C)C)O[C@@H]2C", "activation": "-1.18% (inactive)"}
{"smiles": "CC(C)[C@H](NC(=O)N1CCn2c1nc1ccccc12)C(=O)NC1CC1", "activation": "1.88% (inactive)"}
{"smiles": "COC(=O)C1=C(C)N(Cc2cccc(C(F)(F)F)c2)C(=NCc2cccc(C(F)(F)F)c2)NC1c1ccccc1C(F)(F)F", "note": "(stereo not given)", "activation": "-0.1% (inactive)"}
